# Experimental data: ChEMBL document CHEMBL1772948, “Chemistry and biology of macrolide antiparasitic agents” (J Med Chem, 2011)
# Calls of active or inactive are those of the source. No cut-off for these calls is given here.
# Experiments:
# [1] = tested on: Toxoplasma gondii; test: Antiparasitic activity against Toxoplasma gondii 2F-1 expressing yellow fluorescent protein infected in HFF after 4 days; assay type: functional, organism-based; settings: 2F-1, 96 h
# [2] = tested on: Bacillus subtilis; test: Antibacterial activity against Bacillus subtilis; assay type: functional
# [3] = tested on: HFF; test: Cytotoxicity against HFF after 48 hrs by MTS assay; assay type: cell-based; settings: human
# Method in brief: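 Low-passage HFF seeded in 96-well plates and incubated 24h at 37 °C, then exposed to varying macrolide concentrations for 2 days; medium replaced with fresh medium plus MTS, 4h at 37 °C, absorbance 490 nm; CC50 = dose reducing viability by 50%.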
# [4] = tested on: Toxoplasma gondii; test: Antiparasitic activity against yellow fluorescent protein expressing Toxoplasma gondii 2F-1 infected in HFF treated immediately after infection measured after 48 hrs; assay type: functional, organism-based; settings: 2F-1, 48 h
# [5] = tested on: Toxoplasma gondii; test: Antiparasitic activity against yellow fluorescent protein expressing Toxoplasma gondii 2F-1 treated immediately after infection for 48 hrs followed by reinoculated into fresh HFF monolayers measured after 48 hrs; assay type: functional, organism-based; settings: 2F-1, 48 h
# Method in brief: (§1)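 Two-cycle protocol in HFF at 37 °C, 5% CO2, DMEM with 10% FBS. "0h": compound added with parasites, 48 h. "6h": parasites pre-incubated 6 h, uninvaded parasites removed, fresh medium with compound added, 42 h. Released tachyzoites were then harvested, purified and inoculated into fresh HFF without compound for the 2nd cycle. At least triplicate.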
# [6] = tested on: Toxoplasma gondii; test: Antiparasitic activity against yellow fluorescent protein expressing Toxoplasma gondii 2F-1 infected in HFF treated 6 hrs after infection measured after 48 hrs; assay type: functional, organism-based
# [7] = tested on: Toxoplasma gondii; test: Antiparasitic activity against yellow fluorescent protein expressing Toxoplasma gondii 2F-1 treated 6 hrs after infection for 42 hrs followed by reinoculated into fresh HFF monolayers measured after 48 hrs; assay type: functional, organism-based; method in brief: as §1
# [8] = tested on: Toxoplasma gondii; test: Antiparasitic activity against green fluorescent protein expressing […] deficient Toxoplasma gondii RH infected in HFF at 5 uM treated immediately after infection measured after 48 hrs; assay type: functional, organism-based
# Method in brief: (§2)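 GFP-expressing RHΔhxgprt tachyzoites were grown on HFF on glass coverslips in 12-well plates (2×10^4/well). Compound was added either with the parasites ("0h", 48 h) or after a 6 h pre-infection and medium change ("6h", 42 h). Parasites per vacuole were counted by fluorescence microscopy in at least 50 random vacuoles per well. Three independent experiments.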
# [9] = tested on: Toxoplasma gondii; test: Antiparasitic activity against green fluorescent protein expressing hwgprt deficient Toxoplasma gondii RH at 5 uM treated immediately after infection for 48 hrs followed by reinoculated into fresh HFF monolayers measured after 48 hrs; assay type: functional, organism-based; method in brief: as §1
# [10] = tested on: Toxoplasma gondii; test: Antiparasitic activity against green fluorescent protein expressing […] deficient Toxoplasma gondii RH infected in HFF at 5 uM treated 6 hrs after infection measured after 48 hrs; assay type: functional, organism-based; method in brief: as §2
# [11] = tested on: Toxoplasma gondii; test: Antiparasitic activity against green fluorescent protein expressing hwgprt deficient Toxoplasma gondii RH at 5 uM treated 6 hrs after infection for 42 hrs followed by reinoculated into fresh HFF monolayers measured after 48 hrs; assay type: functional, organism-based; method in brief: as §1
# [12] = tested on: Toxoplasma gondii; test: Antiparasitic activity against green fluorescent protein expressing hwgprt deficient Toxoplasma gondii RH infected in HFF assessed as reduction of ycf24/UPRT genes copy number ratio at 10 uM […] followed by reinoculated into fresh HFF monolayers measured after 48 hrs by RT-PCR analysis; assay type: functional
# [13] = tested on: Toxoplasma gondii; test: Antiparasitic activity against clindamycin-resistant Toxoplasma gondii 4 infected in HFF assessed as reduction of ycf24/UPRT genes copy number ratio at 10 uM treated for 48 hrs after 6 hrs infection followed by reinoculated into fresh HFF monolayers measured after 48 hrs by RT-PCR analysis; assay type: functional
# Method in brief: (§3)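 Tachyzoites were seeded on confluent HFF monolayers in 6-well plates at 2×10^5 per well, in DMEM with 10% FBS and 1% PS at 37 °C, 5% CO2. After 6 h pre-infection, the medium was replaced with medium containing compound for 42 h. Released parasites were reinoculated into fresh HFF without drug for 48 h, collected by centrifugation, and measured by qPCR as the ratio of plastid ycf24 to nuclear UPRT copies. At least triplicate.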
# [14] = tested on: Toxoplasma gondii; test: (§4) Antiparasitic activity against green fluorescent protein expressing hwgprt deficient Toxoplasma gondii RH infected in HFF assessed as reduction of ycf24/UPRT genes copy number ratio at 1 uM treated for 48 hrs after 6 hrs infection followed by reinoculated into fresh HFF monolayers measured after 48 hrs by RT-PCR analysis; assay type: functional
# [15] = tested on: Toxoplasma gondii; test: Antiparasitic activity against clindamycin-resistant Toxoplasma gondii 4 infected in HFF assessed as reduction of ycf24/UPRT genes copy number ratio at 1 uM treated for 48 hrs after 6 hrs infection followed by reinoculated into fresh HFF monolayers measured after 48 hrs by RT-PCR analysis; assay type: functional
# [16] = tested on: Toxoplasma gondii; test: as §4, with “0.1” for “1”; assay type: functional; method in brief: as §3
# [17] = tested on: Toxoplasma gondii; test: Antiparasitic activity against clindamycin-resistant Toxoplasma gondii 4 infected in HFF assessed as reduction of ycf24/UPRT genes copy number ratio at 0.1 uM treated for 48 hrs after 6 hrs infection followed by reinoculated into fresh HFF monolayers measured after 48 hrs by RT-PCR analysis; assay type: functional; method in brief: as §3
# [18] = tested on: Toxoplasma gondii; test: Antiparasitic activity against green fluorescent protein expressing […] deficient Toxoplasma gondii RH infected in HFF assessed as parasite doubling time at 5 uM treated immediately after infection measured after 48 hrs; assay type: functional
# Method in brief: (§5)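 HFF were grown on glass coverslips in 12-well plates and infected with 2×10^4 GFP tachyzoites per well. Compound was added with the inoculum; the first cycle ran 48 h, and the second cycle ran in fresh HFF without drug. Parasites per vacuole were counted by fluorescence microscopy, at least 50 random vacuoles per well, to derive doubling time. Three independent experiments.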
# [19] = tested on: Toxoplasma gondii; test: Antiparasitic activity against green fluorescent protein expressing […] deficient Toxoplasma gondii RH assessed as parasite doubling time at 5 uM treated immediately after infection for 48 hrs followed by reinoculated into fresh HFF monolayers measured after 48 hrs; assay type: functional; method in brief: as §5
# [20] = tested on: Toxoplasma gondii; test: Antiparasitic activity against green fluorescent protein expressing […] deficient Toxoplasma gondii RH infected in HFF assessed as decrease in density of parasitophorous vacuoles at 10 uM treated immediately after infection measured after 24 hrs by microscopic analysis; assay type: functional, organism-based
# Method in brief: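 GFP T. gondii RHΔhxgprt in HFF, compound (10 μM) added either with the inoculum ("0h") or after 6 h pre-infection and washing ("6h"); vacuoles per microscope field scored at 24 h, at least 20 random fields from each of three experiments.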
# [21] = tested on: Toxoplasma gondii; test: Antiparasitic activity against clindamycin-resistant Toxoplasma gondii 4 infected in HFF assessed as reduction of ycf24/UPRT genes copy number ratio at 10 uM treated for 48 hrs immediately after infection followed by reinoculated into fresh HFF monolayers measured after 48 hrs by RT-PCR analysis; assay type: functional
# Method in brief: (§6)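 Tachyzoites were seeded on confluent HFF in 6-well plates at 2×10^5 per well, in DMEM with 10% FBS and 1% PS at 37 °C, 5% CO2. Compound was added together with the parasite inoculum, and cultures ran 48 h. Harvested tachyzoites were reinoculated into fresh HFF without drug for a second cycle. Parasites were pelleted by centrifugation and the plastid ycf24 to nuclear UPRT copy ratio was read by qPCR (40 cycles, 94 °C 3 s / 60 °C 30 s). At least triplicate.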
# [22] = tested on: Toxoplasma gondii; test: (§7) Antiparasitic activity against green fluorescent protein expressing […] deficient Toxoplasma gondii RH infected in HFF assessed as reduction of ycf24/UPRT genes copy number ratio at 1 uM treated for 48 hrs immediately after infection followed by reinoculated into fresh HFF monolayers measured after 48 hrs by RT-PCR analysis; assay type: functional
# Method in brief: as §6, with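 “CO2.” for “CO2. Compound was added together with the parasite inoculum, and cultures ran 48 h.”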
# [23] = tested on: Toxoplasma gondii; test: Antiparasitic activity against clindamycin-resistant Toxoplasma gondii 4 infected in HFF assessed as reduction of ycf24/UPRT genes copy number ratio at 1 uM treated for 48 hrs immediately after infection followed by reinoculated into fresh HFF monolayers measured after 48 hrs by RT-PCR analysis; assay type: functional
# Method in brief: as §6, with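 “CO2.” for “CO2. Compound was added together with the parasite inoculum, and cultures ran 48 h.”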
# [24] = tested on: Toxoplasma gondii; test: as §7, with “0.1” for “1”; assay type: functional; method in brief: as §6
# [25] = tested on: Toxoplasma gondii; test: Antiparasitic activity against clindamycin-resistant Toxoplasma gondii 4 infected in HFF assessed as reduction of ycf24/UPRT genes copy number ratio at 0.1 uM treated for 48 hrs immediately after infection followed by reinoculated into fresh HFF monolayers measured after 48 hrs by RT-PCR analysis; assay type: functional; method in brief: as §6
# [26] = tested on: Toxoplasma gondii; test: Antiparasitic activity against green fluorescent protein expressing hwgprt deficient Toxoplasma gondii RH infected in HFF assessed as reduction of ycf24/UPRT genes copy number ratio at 10 uM treated for 42 hrs starting 6 hrs after infection followed by reinoculated into fresh HFF monolayers measured after 48 hrs by RT-PCR analysis
smiles,measurement,setting,value
CC[C@H]1OC(=O)[C@H](C)[C@@H](O[C@H]2C[C@@](C)(OC)[C@@H](O)[C@H](C)O2)[C@H](C)[C@@H](O[C@@H]2O[C@H](C)C[C@H](N(C)C)[C@H]2O)[C@](C)(O)C[C@@H](C)CN(Cc2ccccc2)[C@H](C)[C@@H](O)[C@]1(C)O,IC50,[1],2 µM
same,MIC,[2],0.3 µM
same,CC50,[3],32 µM
same,IC50,[4],5 µM
same,IC50,[5],0.5 µM
same,IC50,[6],9 µM
same,IC50,[7],0.5 µM
same,Activity,[8],Active
same,Activity,[9],Active
same,Activity,[10],Active
same,Activity,[11],Active
same,Ratio,[12],6
same,Ratio,[13],5
same,Ratio,[14],5
same,Ratio,[15],3
same,Ratio,[16],17
same,Ratio,[17],15
same,Time,[18],9.5 h
same,Time,[19],>16 h
same,Activity,[20],Active
same,Ratio,[21],11
same,Ratio,[22],7
same,Ratio,[23],8
same,Ratio,[24],13
same,Ratio,[25],23
same,Ratio,[26],13
